Experimental data: ChEMBL document CHEMBL1152242, “Aldehydic components of cinnamon bark extract suppresses RANKL-induced osteoclastogenesis through NFATc1 downregulation” (Bioorg Med Chem, 2008)
Calls of active or inactive are those of the source. No cut-off for these calls is given here.

Columns and labels:
RAW264.7 [1] = test: Inhibition of multinucleated cell formation in RANKL-stimulated mouse RAW264.7 cells at 0.5 to 2 uM after 3 days by TRAP staining; assay type: functional, cell-based
How it was run: (§1)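 RAW264.7 cells in α-MEM with RANKL, with or without compound, cultured 3 days at 37 °C, 5% CO2. Fixed in acetone/citrate for 30 s, then TRAP-stained with a kit. TRAP+ cells with ≥4 nuclei scored as MNCs by light microscopy, counting four fields, repeated four times. Relative MNC number reported as mean ± SD of triplicates; ANOVA with Dunnett's test.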

RAW264.7 [2] = test: Inhibition of NF-kappaB activation transfected in RANKL-stimulated mouse RAW264.7 cells at 1 to 2 uM; assay type: cell-based
[3] = molecular target: T1, Nuclear factor of activated T-cells, cytoplasmic 1 (Mus musculus) (UniProt O88942); test: Inhibition of NFATc1 pathway in RANKL-stimulated mouse RAW264.7 cells at 1 to 2 uM; assay type: cell-based
T1 sequence (whole entry): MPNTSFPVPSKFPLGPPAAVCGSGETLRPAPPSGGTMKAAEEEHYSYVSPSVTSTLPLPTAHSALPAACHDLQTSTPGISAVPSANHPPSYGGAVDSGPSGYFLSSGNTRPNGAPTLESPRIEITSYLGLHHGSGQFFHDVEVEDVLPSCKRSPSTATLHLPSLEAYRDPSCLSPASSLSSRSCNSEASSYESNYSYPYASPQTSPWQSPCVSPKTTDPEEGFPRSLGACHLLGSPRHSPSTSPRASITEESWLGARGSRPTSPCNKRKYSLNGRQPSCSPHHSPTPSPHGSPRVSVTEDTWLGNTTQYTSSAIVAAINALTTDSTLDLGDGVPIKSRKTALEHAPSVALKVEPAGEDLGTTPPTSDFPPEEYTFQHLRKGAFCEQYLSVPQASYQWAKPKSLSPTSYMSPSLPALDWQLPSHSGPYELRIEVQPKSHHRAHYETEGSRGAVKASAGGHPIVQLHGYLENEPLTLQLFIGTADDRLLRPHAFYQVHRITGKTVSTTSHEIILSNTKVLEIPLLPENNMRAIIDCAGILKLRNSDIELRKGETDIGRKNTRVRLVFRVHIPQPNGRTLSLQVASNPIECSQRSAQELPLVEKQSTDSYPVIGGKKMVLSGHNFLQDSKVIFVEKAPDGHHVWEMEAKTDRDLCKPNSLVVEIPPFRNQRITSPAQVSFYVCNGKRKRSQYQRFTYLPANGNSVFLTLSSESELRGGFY

RAW264.7 [4] = test: Inhibition of osteoclastogenesis in RANKL-stimulated mouse RAW264.7 cells at 1 to 2 uM; assay type: functional, cell-based
RAW264.7 [5] = test: Inhibition of NFATc1 expression in RANKL-stimulated mouse RAW264.7 cells after 48 hrs by immunoblotting; assay type: functional, cell-based
How it was run: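 RAW264.7 cells in α-MEM cultured with RANKL plus test compound for 48 h. Lysates in HEPES pH 7.8/NaCl/EDTA/MgCl2/DTT buffer with protease inhibitors, run on 8% SDS-PAGE and transferred to nitrocellulose. Blocked in 5% milk/PBS-Tween, then anti-NFATc1 primary overnight at 4 °C with GAPDH as loading control. Detected with HRP secondary and ECL.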

RAW264.7 [6] = test: Inhibition of bone resorption by mature osteoclast in RANKL-stimulated mouse RAW264.7 cells at 2 uM pretreated for 1 hr measured after 8 days; assay type: functional
How it was run: (§2)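 RAW264.7 cells pretreated with compound for 1 h, then RANKL (50 ng/ml) added on calcium phosphate apatite-coated plates. Incubated 8 days, then 5% sodium hypochlorite for 5 min, washed, dried and photographed. Total resorbed pit area (mm²) given as mean ± SD of triplicates.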

RAW264.7 [7] = test: Inhibition of bone resorption by mature osteoclast in RANKL-stimulated mouse RAW264.7 cells pretreated for 1 hr measured after 8 days; assay type: functional, cell-based; how it was run: as §2
[8] = Inhibition of NF-kappaB transfected in LPS-stimulated mouse RAW264.7 cells; assay type: cell-based
RAW264.7 [9] = test: Inhibition of multinucleated cell formation in RANKL-stimulated mouse RAW264.7 cells after 3 days by TRAP staining; assay type: functional, cell-based; how it was run: as §1

## COc1ccccc1/C=C/C=O
RAW264.7 [1]
  Activity: Active
RAW264.7 [2]
  Activity: inactive
[3]
  Activity: Active
RAW264.7 [4]
  Activity: Active
RAW264.7 [5]
  Activity: Active
RAW264.7 [6]
  inhibition at 2 µM: 95%
RAW264.7 [7]
  Activity: Active
[8]
  IC50: 31 µM

## OC/C=C/c1ccccc1
RAW264.7 [9]
  Activity: inactive

## O=C(O)/C=C/c1ccccc1
RAW264.7 [9]
  Activity: inactive

## O=C/C=C/c1ccccc1 [CINNAMALDEHYDE]
RAW264.7 [1]
  Activity: Active
RAW264.7 [5]
  Activity: Active
RAW264.7 [7]
  Activity: Active
[8]
  IC50: 43 µM
